Assay outcomes from PubChem.
This is a sample that favours compounds with a hit; in the whole collection about 2.3% have one here.
HCV NS3 hel inh = inhibitors of Hepatitis C virus NS3 helicase | 0.56% of 290,000 active | inhibition, % at 10.9 µM | NS3 helicase DNA unwinding, Cy5 molecular beacon fluorescence;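 active = inhibition above the mean of all tested compounds plus 3 SD, set per campaign, cut at about 35% in these data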;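 also: 0% = DMSO wells and 100% = thioflavine S control wells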
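Control set: DMSO versus 110 µM thioflavine S; Material: NS3 helicase fragment of HCV; Measured by: Cy5 fluorescence at 0 and 60 min, beacon hairpin quenching; Read-out basis: percent inhibition from t60/t0 fluorescence ratio; Times: reaction time 60 min, 25 °C; Repeats: single replicate; Compound dosing: single dose, 10.9 µM nominal final, DMSO 0.8% final.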
HCV core dimer = HCV core protein dimerization inhibition; TR-FRET GST/Flag-core106 dimerization, 1536-well; inhibition, % at 5 µM; 0.33% of 300,000 active; AID 1899;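 active = inhibition above the mean of all tested compounds plus 3 SD, set per screening campaign, cut at about 45% in these data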
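assay system = GST-tagged and Flag-tagged HCV core protein residues 1-106 | controls = unlabelled core106 and no-GST-core106 wells | incubation = compound-protein-antibody incubation 4 h at 22.5 °C | probe or stimulus = Eu donor and XL665 acceptor anti-tag antibodies | read-out = % inhibition based on acceptor/donor emission ratio | signal = TR-FRET 671 and 617 nm emission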
EBV gp42 inh = inhibitors of Epstein-Barr virus glycoprotein 42; inhibition, % (tested at 21.74 µM); 0.42% of 220,000 active; Fluorescence polarization binding assay, mP read-out; in the data active = inhibition above about 50%
ZTA counter = counter-screen for EBNA-1 inhibitors: inhibitors of Epstein-Barr virus ZTA. inhibition, % at 11 µM. 0.15% of 320,000 active. ZTA-DNA binding, fluorescence polarization; in the data active = inhibition above about 33%
EBNA-1 inhibitor = blocks EBNA-1 binding to DNA; 0.34% of 300,000 active; EBNA-1 DNA binding, fluorescence polarization; inhibition, % at 14.8 µM; in the data active = inhibition above about 28%
GPR7 antagonist = human neuropeptides B/W receptor 1 antagonism; GPR7-expressing cells, fluorescence antagonist assay; inhibition, % at 4.4 µM; 1.1% of 290,000 active; in the data active = inhibition above about 16%, passing the limit was not always enough;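 also: cells stimulated with the agonist NPW; 0% = agonist with vehicle and 100% = vehicle without agonist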
Target sequence (P48145 whole entry, looked up): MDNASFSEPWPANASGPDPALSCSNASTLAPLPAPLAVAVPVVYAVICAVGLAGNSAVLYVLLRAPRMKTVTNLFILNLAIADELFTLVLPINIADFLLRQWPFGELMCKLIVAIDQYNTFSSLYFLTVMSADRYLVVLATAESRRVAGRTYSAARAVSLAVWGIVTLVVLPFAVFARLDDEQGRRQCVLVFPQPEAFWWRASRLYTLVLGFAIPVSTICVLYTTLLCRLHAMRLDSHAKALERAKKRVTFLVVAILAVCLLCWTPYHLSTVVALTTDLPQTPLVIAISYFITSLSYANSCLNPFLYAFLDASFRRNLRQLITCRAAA
EBNA-1 confirm = EBNA-1 (EBV) inhibition, confirmation; 35% of 830 active; inhibition, % at 14.8 µM; Recombinant EBNA-1 DBD, Cy5-DNA fluorescence polarization; shares compounds with EBNA-1 inhibitor;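 active = mean inhibition across replicates above a set limit taken from the earlier primary screen, cut at about 28% in these data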;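 also: plate controls were EBNA-1 protein with DMSO for no effect and wells lacking EBNA-1 for full effect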
ZTA DNA inh trip = blocks Epstein-Barr virus ZTA in triplicate, EBNA-1 counter-screen; shares compounds with EBNA-1 inhibitor; Zta-ZRE DNA binding, Cy5 fluorescence polarization; inhibition, % at 11.1 µM; 830 tested, under 10 active; AID 2328;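 active = mean inhibition over triplicates above a set limit taken from the primary EBNA-1 screen, cut at about 37% in these data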;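 also: purified full length Zta protein with Cy5 labeled ZRE DNA probe; 0% = Zta with DMSO and 100% = wells lacking Zta protein; inhibitors lower polarization by freeing the labeled DNA probe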
* hit, by the source's call; nt = no result given.

SMILES	HCV NS3 hel inh	HCV core dimer	EBV gp42 inh	ZTA counter	EBNA-1 inhibitor	GPR7 antagonist	EBNA-1 confirm	ZTA DNA inh trip
CC(=O)c1ccc(NC(=S)NC(=O)Cc2ccc(Cl)cc2)cc1	-3.0	1.7	nt	3.6	31.1*	4.8	43.4*	-1.2
O=C1C(=O)N(c2ccccn2)C(c2ccc(F)cc2)/C1=C(/O)c1ccc(Br)cc1 (centres undefined)	24.0	-4.0	nt	-15.0	-5.3	-16.3	nt	nt
COc1cccc(-c2cn3nc4c(nc3n2)CCCC4)c1	23.9	20.7	-37.1	-14.9	1.1	3.4	nt	nt
CCOc1ccc2oc(C(=O)NNC(=O)c3ccccc3O)c(C)c2c1	nt	1.3	nt	-11.5	72.8*	nt	6.4	1.2
CCOC(=O)N/N=C(/C)c1ccc([N+](=O)[O-])o1	4.8	-1.1	-20.6	-1.3	35.7*	16.0	7.1	4.9
COc1ccc(OCC(=O)Nc2ccc(Cl)cc2)cc1	1.1	-0.2	6.2	12.0	14.1	12.0	nt	nt
O=C(NCCC1=CCCCC1)C1CCC(CNc2nc(=S)[nH]c3ccccc23)CC1 (centres undefined)	9.1	9.5	-1.6	8.4	31.7*	-7.1	24.1	-3.7
Clc1ccc(CSc2nncn2-c2ccccn2)cc1	6.7	-6.1	10.7	-2.2	-10.7	0.8	nt	nt
CCn1c(CNC(=O)C23CC4CC(CC(C4)C2)C3)nnc1SCC(=O)Nc1nnc(C)s1	-0.5	-9.0	-6.3	6.8	42.4*	-20.2	-3.0	4.4
Cc1ccc(S(=O)(=O)N2CCOCC2)cc1NC(=O)CSc1nc2ccccc2c(=O)n1Cc1ccccc1	-23.7	16.5	-15.5	-1.8	33.3*	-0.4	13.4	18.4
Cc1nc2sc(C(=O)Nc3ccccc3)c(N)c2c(C)c1[N+](=O)[O-]	-9.4	3.2	-9.4	5.2	-1.6	-0.3	nt	nt
CCOc1ccc(NC(=O)c2ccc(NC(=S)NC3CC3)cc2)cc1	7.9	12.2	6.0	16.9	37.8*	-1.0	28.4*	-4.6
COc1ccc(-n2c(NC(=O)c3ccco3)c(C#N)c3nc4ccccc4nc32)cc1	7.4	30.0	-9.5	2.8	5.1	-2.4	nt	nt
CN(c1ccc(C(=O)Nc2ccc3c(c2)n(C)c(=O)n3C)cc1)S(C)(=O)=O	-9.6	5.2	nt	4.8	-4.6	-16.0	nt	nt
COC(=O)c1cc(NC(=O)Cn2c(=O)oc3ccccc32)cc(C(=O)OC)c1	4.1	7.9	nt	3.5	65.5*	2.5	38.2*	-7.0
CCc1ccc(NC(=O)[C@H](C)NC(=O)C2CCN(C(=O)[C@@H](N)C(C)C)CC2)cc1	-2.0	8.8	nt	-2.3	1.1	-13.1	nt	nt
COc1ccc(N2CCN(S(=O)(=O)c3cc4c(cc3C)NC(=O)CO4)CC2)cc1	-0.1	-45.7	nt	14.7	33.0*	12.3	18.0	1.5
OC(CNCC1CCCO1)Cn1c2ccccc2c2ccccc21 (centres undefined)	-12.0	-9.7	-10.7	-6.4	0.9	6.3	nt	nt
O=[N+]([O-])c1ccc(N2CCN(c3ccccc3)CC2)nc1	-7.4	1.2	nt	3.2	-0.7	25.2	nt	nt
Cc1cccc(N2CCN(C3=NC(=O)/C(=C\c4cn[nH]c4-c4ccccc4)S3)CC2)c1	16.0	20.4	-23.1	-10.4	67.3*	-10.7	29.1*	11.9
CCCCCNC(=O)C1CCC(Cn2c(=S)[nH]c3ccccc3c2=O)CC1 (centres undefined)	2.0	11.6	-8.8	-3.3	44.2*	-2.3	20.9	2.9
CC(C)Cn1c(N)c(C(=O)CSc2ccc3c(c2)OCCO3)c(=O)n(C)c1=O	0.8	-1.3	-11.3	-5.8	53.8*	8.5	47.4*	6.1
Cc1cc2nc(-c3cccc(NC(=O)c4ccc(Br)o4)c3)oc2cc1C	-2.3	10.9	-10.9	1.8	50.9*	-5.9	15.2	-2.5
CCOc1ccc2nc(NCCNC(=O)Nc3ccccc3)c(C#N)cc2c1	0.1	-5.5	-0.8	4.2	34.1*	-2.4	17.7	-12.9
COCCn1c(SCC(=O)Nc2ccc(NC(C)=O)cc2)nc2c([nH]c3ccccc32)c1=O	-2.0	11.8	nt	-0.4	24.2	-13.2	nt	nt
